Rows were chosen to be rich in hits. Some 1.7% of all compounds tested hit in one or more screens of this group.
CSN deneddyl inh: CSN deneddylation inhibition; Q92905; Purified CSN, SCF-Nedd8-OG deneddylation, fluorescence polarization; inhibition, % at 12.5 µM; actives 0.38% (n = 360,000); AID 651999;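 active = pattern-corrected inhibition above about 35%, with an unprinted fluorescence ratio check between 0.5 and 1.5, limit read from the data, passing the limit was not always enough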
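Material: purified human Csn5 enzyme expressed in HEK293T cells / Medium: Tris buffer pH 7.5, NaCl, DTT, Tween-20, trehalose, ovalbumin / Compound dosing: 12.5 µM single point / Schedule: 90 min incubation of compound, enzyme and substrate at room temperature / Signal: fluorescence polarization of the substrate / Control set: no-enzyme wells high, enzyme-with-substrate wells low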
IDE inh: cellular human IDE inhibition; inhibition, % at 5.59 µM; P14735; HEK cells, FAbetaB cleavage, fluorescence polarization; actives 0.41% (n = 320,000);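 active = percent inhibition above the average of all tested compounds plus 3 SD, set per screening campaign, cut at about 16% in these data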;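 also: IDE supplied by intact live HEK cells; FP after avidin binding of uncleaved biotin substrate so inhibition keeps polarization high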
Target sequence (P14735 whole entry, looked up): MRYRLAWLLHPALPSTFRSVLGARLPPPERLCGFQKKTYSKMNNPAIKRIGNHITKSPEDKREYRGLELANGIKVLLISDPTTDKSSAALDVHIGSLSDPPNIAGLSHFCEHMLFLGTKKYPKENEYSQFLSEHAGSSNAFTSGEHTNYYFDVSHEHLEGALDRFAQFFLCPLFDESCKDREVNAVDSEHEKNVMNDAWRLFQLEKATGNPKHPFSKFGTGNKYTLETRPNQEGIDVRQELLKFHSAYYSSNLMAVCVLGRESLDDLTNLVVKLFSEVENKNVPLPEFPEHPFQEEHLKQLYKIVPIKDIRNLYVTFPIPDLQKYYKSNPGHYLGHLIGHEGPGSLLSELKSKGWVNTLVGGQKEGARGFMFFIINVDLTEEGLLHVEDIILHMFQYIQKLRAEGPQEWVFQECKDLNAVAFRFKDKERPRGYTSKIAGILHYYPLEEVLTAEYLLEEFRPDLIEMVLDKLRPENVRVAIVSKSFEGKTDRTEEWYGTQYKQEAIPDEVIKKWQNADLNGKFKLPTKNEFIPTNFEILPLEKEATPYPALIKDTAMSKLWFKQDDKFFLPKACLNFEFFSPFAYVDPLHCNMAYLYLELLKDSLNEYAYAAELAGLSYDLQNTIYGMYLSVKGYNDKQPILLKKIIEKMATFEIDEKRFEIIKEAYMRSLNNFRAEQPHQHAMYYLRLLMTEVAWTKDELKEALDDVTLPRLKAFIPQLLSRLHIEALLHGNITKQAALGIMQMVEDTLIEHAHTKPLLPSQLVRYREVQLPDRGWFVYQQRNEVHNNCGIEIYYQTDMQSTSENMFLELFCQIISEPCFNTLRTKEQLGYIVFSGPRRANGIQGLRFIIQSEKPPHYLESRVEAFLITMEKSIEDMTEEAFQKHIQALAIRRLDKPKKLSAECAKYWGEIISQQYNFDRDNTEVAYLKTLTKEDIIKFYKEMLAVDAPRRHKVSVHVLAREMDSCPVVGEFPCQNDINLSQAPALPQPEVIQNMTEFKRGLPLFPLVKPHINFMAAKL
HNF4A DNA FP: change in binding of human HNF4 alpha to DNA. HNF4a-FITC DNA binding, fluorescence polarization, 1 h. activity change, % at 10 µM. actives 0.3% (n = 360,000). AID 1224865; in the data active = activity change above about 30%, passing the limit was not always enough
TPT1 inhibitor: C. albicans TPT1 enzyme inhibition | AID 1962 | actives 0.81% (n = 300,000) | recombinant caTPT1, FP RNA substrate dephosphorylation | inhibition, % at 5 µM;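 active = inhibition above the mean of all tested compounds plus 3 SD, set per screening campaign, cut at about 24% in these data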
Rpn11 inh: Rpn11 (human) deubiquitinase inhibition | actives 0.59% (n = 360,000) | AID 588493 | human 26S proteasome, Ub4-pepOG fluorescence polarization; 20S core pre-blocked with epoxomicin | calls only at 20 µM;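 active = inhibition at 20 µM, scaled to each plate's controls, above about 33%, limit read from the data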
IDE act: IDE (human) activation, cell-based; actives 0.073% (n = 340,000); AID 493087; HEK cells, FAbeta-B cleavage, fluorescence polarization; 0% vehicle, 100% cell-free pure enzyme wells; activation, % at 5.96 µM;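 active = activation above the mean of all tested compounds plus 3 SD, set per screening campaign, cut at about 17% in these data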
caTPT1 confirm: confirmation of Candida albicans TPT1 inhibitors | recombinant caTPT1, fluorescence polarization, RNase T1 coupled | AID 2149 | shares compounds with TPT1 inhibitor | actives 74% (n = 2,400) | inhibition, % at 5 µM;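 active = inhibition above the primary screen limit, the mean inhibition of all tested compounds plus 3 SD, cut at about 25% in these data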
RNase T1 inh: blocks Aspergillus oryzae RNase T1, a TPT1 counter-screen | shares compounds with TPT1 inhibitor | RNase T1 cleavage, fluorescence polarization, 1536-well | inhibition, % at 5 µM | actives 83% (n = 2,400);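 active = inhibition above the solvent-only control well mean plus 3 SD, limit set per screening run, cut at about 23% in these data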;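 also: inhibitors block cleavage so intact labeled substrate keeps polarization high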
Hits are given with their value; . = inactive; / = no result shown.

SMILES	CSN deneddyl inh	IDE inh	HNF4A DNA FP	TPT1 inhibitor	Rpn11 inh	IDE act	caTPT1 confirm	RNase T1 inh
CCc1ccc(-c2nc(CS(=O)CC(=O)NC3CC3)c(C)o2)cc1 (configuration not stated)	.	.	.	.	.	.	/	/
CNc1nc(N/N=C/c2cc([N+](=O)[O-])ccc2F)nc(Nc2ccccc2)n1	.	/	.	/	.	.	/	/
O=C(Cc1cccs1)N/N=C/c1ccccc1	.	.	.	.	.	/	/	/
COc1ccc(-c2noc(CCC(=O)NCCCN3CCC(Cc4ccccc4)CC3)n2)cc1	.	.	.	.	.	.	/	/
Oc1c(C=Nc2ccc(Cl)cn2)sc2ccccc12	.	.	.	31	.	.	39	49
O=C(O)CCCNc1cc(N2CCN(C(=O)c3ccco3)CC2)c2noc3c2c1C(=O)c1ccccc1-3	.	.	.	95.7	/	.	170.4	141.1
O/C(=C\c1nc2ccccc2[nH]1)c1cccs1	.	.	.	.	.	.	/	/
COC(=O)/C=c1/s/c(=C(/C#N)C(=O)N2CCOCC2)n(-c2ccccc2)c1=O	.	.	.	.	.	.	/	/
C/C(=N\OCC(=O)N/N=C/c1ccccc1O)c1cccs1	.	.	.	.	.	.	/	/
CCN1C=C(Cc2ccc(OC)cc2)C2=C(C1)C(c1ccc(OC)cc1)C(C#N)=C(N)O2 (configuration not stated)	.	.	.	44	.	.	27	35
Nc1nc(N)c2ncc(C(=O)CCc3ccccc3)nc2n1	.	.	.	41	.	.	44	56
O=C(C[n+]1cccc2ccccc21)c1ccc(NC(=O)c2ccccc2)cc1	.	.	.	40	/	.	28	41
CCN(CC)c1ccc(/C=N/Nc2nc3ccccc3[nH]2)c(O)c1	.	.	.	34	.	.	.	.
COc1ccc(/C=C/C=C2\N=C(SC)SC2=O)cc1	.	.	.	43	.	.	46	56
CC1CCN(CC(=O)Nc2sc3c(c2C#N)CCC3)CC1	.	.	.	39.1	.	.	.	.
Cn1cc(CN2CCN(c3ccccc3)CC2)c2ccccc21	.	.	.	.	.	.	/	/
CCOC(=O)c1ccc(NC(=O)Nc2ccc(F)cc2)cc1	.	.	.	.	.	.	/	/
O=C(Nc1ccccc1-c1nnc(SCc2ccccc2)o1)c1ccccc1	.	.	.	.	.	.	/	/
O/C(=C\c1ccc2ccccc2n1)c1ccc(O)cc1O	.	.	65	98	/	.	110	108
COc1ccc(-n2c(O)c(/C=N/NS(=O)(=O)c3cccc([N+](=O)[O-])c3)c3ccccc3c2=O)cc1OC	.	.	.	70	/	.	115	118
COc1ccccc1NS(=O)(=O)c1cc([N+](=O)[O-])ccc1N/N=C/c1c(C)[nH]c2ccccc12	.	.	57	101	/	.	104	107
CC(=O)C1=C(C)NC(SCC(N)=O)=C(C#N)C1c1ccco1 (configuration not stated)	.	.	.	.	.	.	/	/
Cc1nc2ncnn2c(C)c1CCC(=O)Oc1ccccc1	.	.	.	.	.	.	/	/
Brc1cccc(-c2nc3ccc(Br)cn3c2Cc2ccsc2)c1	.	/	.	/	.	/	/	/
O=C(NCCCn1ccnc1)c1cc(-c2cccnc2)nc2ccc(Br)cc12	.	.	.	.	.	.	/	/
O=C1/C(=C/c2ccco2)CCc2ccccc21	.	.	.	.	.	.	/	/
N#Cc1c(C(F)(F)F)cc(-c2ccco2)nc1SCc1ccccn1	.	.	.	27	/	.	.	23
Cc1ccc(C(=O)NC(=S)Nc2ccc(-c3ccc(CO)o3)cc2)cc1	.	.	.	.	.	.	/	/
Cc1cc2c(cc1C)C(c1cccc([N+](=O)[O-])c1)CC(=O)N2 (configuration not stated)	.	.	.	53	.	.	.	32
CCCCCCc1cc2cc(C(N)=O)c(=N)oc2cc1O	/	.	/	67	/	/	.	22

Compound activity as filed in PubChem.
